Test results: PubChem BioAssay
The source made the active and inactive calls.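 The calls were made as follows, unless noted: active = GFP response above 150% of the DMSO level; inconclusive = fewer than 70 events counted for a yeast strain; inactive = the rest.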

Legend:
[1] = RPL19A-GFP modulators, yeast TOR pathway, confirmation, cell-based, S. cerevisiae, flow cytometry, cherry picks, mother/daughter gates (AID 2270;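 active = GFP response below 50% of the DMSO control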); conditions: S. cerevisiae RPL19A-GFP strain, 3 h, at 10 µM, stronger effect = lower value, 100 = same GFP as DMSO wells
[2] = LAP4-GFP expression modulators in yeast, confirmation, cell-based, cherry picks, flow cytometry, mother/daughter gates (AID 2271;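 active = GFP response above 150% of the DMSO control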;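 also: ratio of sample to DMSO plate mean so 100% equals DMSO level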); conditions: S. cerevisiae LAP4-GFP strain, 3 h, at 10 µM, stronger effect = higher value, 100 means same as DMSO control
Method in brief: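 System: GFP-fusion yeast strain; Incubation: compound exposure 3 h at 30 °C, end-over-end rotation; Measured by: GFP by flow cytometry; Read-out: median GFP fluorescence as percent of plate-mean DMSO wells; Medium: synthetic complete (SC) yeast growth medium; Compound: single test-compound dose, 10 µM final; Benchmarks: DMSO-only negative wells, rapamycin 400 ng/mL positive wells.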

[3] = modulators of MEP2-GFP levels in yeast, confirmation, S. cerevisiae, flow cytometry GFP, cherry picks (AID 2272;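 active = GFP response above 150% of the DMSO control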;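 also: ratio of well signal to plate DMSO mean so 100% equals DMSO level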); conditions: S. cerevisiae MEP2-GFP strain, 3 h, at 10 µM, stronger effect = higher value
[4] = AGP1-GFP expression modulators, hit retest, confirmation, cell-based, flow cytometry, S. cerevisiae, cherry picks (AID 2273);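 also: median GFP channel fluorescence over the whole cell population gate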; conditions: S. cerevisiae AGP1-GFP strain, 3 h, at 10 µM
[5] = modulators of CIT2-GFP expression in yeast, confirmation, S. cerevisiae, GFP fusion, cherry picks, mother/daughter gates (AID 2274); conditions: S. cerevisiae CIT2-GFP strain, flow cytometry, 3 h, at 10 µM, stronger effect = higher value
[6] = measured here: daughter cell gate
[7] = measured here: mother cell gate
[8] = measured here: daughter cell gate response
[9] = measured here: mother cell gate response

Compound | GFP response vs DMSO [1] | GFP response vs DMSO [1, 6] [%] | GFP response vs DMSO [1, 7] [%] | GFP response relative to DMSO [2] | GFP response relative to DMSO [2, 8] [%] | GFP response relative to DMSO [2, 9] [%] | GFP response vs DMSO [3] | GFP response, % of DMSO [4] | GFP response, % of DMSO [5] | GFP response, % of DMSO [5, 6] [%] | GFP response, % of DMSO [5, 7] [%]
CNC(=O)/C(C#N)=C/c1c(N2CC(C)OC(C)C2)nc2ccccn2c1=O (stereo not drawn) | 97.6% (inactive) | 88.7 | 90.1 | 94.4% (inactive) | 92.6 | 92 | 101% (inactive) | 110% (inactive) | 98.8% (inactive) | 95.6 | 85.8
O=C1CC(SCc2nc3ccccc3[nH]2)C(=O)N1c1ccc(F)cc1 (stereo not drawn) | 102% (inactive) | 101 | 100 | 110% (inactive) | 108 | 109 | 110% (inactive) | 106% (inactive) | 108% (inactive) | 108 | 107
CC(=O)OCC(=O)[C@@]1(O)CC[C@H]2[C@@H]3CCC4=CC(=O)CC[C@]4(C)[C@H]3C(=O)C[C@@]21C | 102% (inactive) | 100 | 103 | 101% (inactive) | 102 | 102 | 100% (inactive) | 100% (inactive) | 97.8% (inactive) | 96.5 | 97.7
CCN(CC(=O)NC(C)(C)C)C(=O)COc1c(Cl)cc(Cl)c2ccc(C)nc12 | 100% (inactive) | 101 | 99.7 | 127% (inactive) | 121 | 125 | 126% (inactive) | 102% (inactive) | 108% (inactive) | 111 | 100
C#CCSc1nncn1C(=O)/C=C/c1ccccc1 | 99.4% (inactive) | 98.6 | 95 | 145% (inactive) | 142 | 153 | 103% (inactive) | 101% (inactive) | 103% (inactive) | 111 | 93.7
N#C/C(C(=O)Nc1ccc(Cl)cc1)=C(/S)Nc1ccccc1 | 98.8% (inactive) | 98.9 | 99.3 | 105% (inactive) | 104 | 104 | 101% (inactive) | 100% (inactive) | 105% (inactive) | 105 | 105
Cc1cccc(N=c2c([N+](=O)[O-])nn(-c3ccc(Cl)cc3)n2O)c1 | 97% (inactive) | 95.1 | 97.7 | 111% (inactive) | 104 | 114 | 102% (inactive) | 90.4% (inactive) | 107% (inactive) | 103 | 108
O=C(COC(=O)/C=C/c1cccs1)Nc1nc(-c2cccc(Br)c2)cs1 | 102% (inactive) | 103 | 102 | 89% (inactive) | 94.1 | 89 | 100% (inactive) | 96.7% (inactive) | 110% (inactive) | 108 | 112
COc1ccc(/C=C/C(=O)NC(=S)NNC(=O)c2cnccn2)cc1 | 105% (inactive) | 91.1 | 79.2 | 166% (active) | 120 | 162 | 140% (inactive) | 78.5% (inactive) | 115% (inactive) | 99.1 | 106
Cc1ccnc(N2C(=O)c3cccc4c([N+](=O)[O-])ccc(c34)C2=O)c1 | 102% (inactive) | 101 | 95 | 182% (active) | 177 | 178 | 318% (active) | 123% (inactive) | 177% (active) | 159 | 164
COc1ccc(N2CCN(C(=O)c3ccccc3)CC2)c([N+](=O)[O-])c1 | 101% (inactive) | 98.8 | 103 | 106% (inactive) | 104 | 108 | 107% (inactive) | 102% (inactive) | 91.5% (inactive) | 93.8 | 96.8
COc1ccc(CC2=C(O)c3ccccc3C(=O)C2=O)cc1 | 95.1% (inactive) | 91.3 | 96.1 | 129% (inactive) | 113 | 135 | 97.2% (inactive) | 97% (inactive) | 80.6% (inactive) | 81.6 | 80.4
Cc1ccc2c(c1)/C(=C/c1ccc(F)cc1)C(=O)N2 | 94.5% (inactive) | 92.2 | 92.7 | 124% (inactive) | 110 | 123 | 108% (inactive) | 98.4% (inactive) | 95.8% (inactive) | 97.6 | 94.9
COCc1nnc(NC(=O)c2ccc(S(=O)(=O)N(C)C3CCCCC3)cc2)o1 | 97.6% (inactive) | 98.6 | 97.2 | 103% (inactive) | 102 | 104 | 102% (inactive) | 97.8% (inactive) | 103% (inactive) | 103 | 102
CC(NCCS(=O)(=O)c1ccc(Cl)cc1)c1cccc(Cl)c1 (stereo not drawn) | 95.1% (inactive) | 96.4 | 94 | 97.7% (inactive) | 96 | 99.5 | 106% (inactive) | 98.2% (inactive) | 97.2% (inactive) | 97.6 | 98.2
CCOC(=O)C1CCCN(c2c(C(=O)c3ccccc3)cnc3ccccc23)C1 (stereo not drawn) | 99.3% (inactive) | 98.8 | 102 | 91.9% (inactive) | 90.7 | 89.7 | 97.5% (inactive) | 101% (inactive) | 104% (inactive) | 104 | 101
CCN1C(=O)/C(=C\C(=O)c2cccs2)c2cc(Br)ccc21 | 97.6% (inactive) | 96.7 | 97.2 | 144% (inactive) | 128 | 140 | 104% (inactive) | 94.5% (inactive) | 99.3% (inactive) | 104 | 92.1
Cc1c(CC(C)C)nc(N)c(C#N)c1-c1ccccc1 | 98.4% (inactive) | 99.8 | 99.7 | 94.2% (inactive) | 89.3 | 92.6 | 102% (inactive) | 98.7% (inactive) | 102% (inactive) | 102 | 100
Cc1noc2ncnc(Sc3ccc(Br)cc3)c12 | 97.2% (inactive) | 94.2 | 94.7 | 137% (inactive) | 133 | 135 | 103% (inactive) | 98.8% (inactive) | 108% (inactive) | 106 | 105
CCOc1cc(-c2noc(-c3cccnc3)n2)ccc1OC | 95.8% (inactive) | 94.7 | 95 | 98.9% (inactive) | 99 | 100 | 103% (inactive) | 100% (inactive) | 106% (inactive) | 103 | 106
CC(=O)Nc1cccc(Oc2ccc(-c3noc(C)n3)cc2)c1 | 95.8% (inactive) | 93.4 | 96.3 | 101% (inactive) | 99.1 | 102 | 107% (inactive) | 93.6% (inactive) | 97.3% (inactive) | 95.6 | 96.8
CN(O)/C=c1/ccc2c(n1)C(=O)C=CC=2 | 105% (inactive) | 108 | 100 | 192% (active) | 170 | 188 | 115% (inactive) | 93.2% (inactive) | 167% (active) | 150 | 161
CCn1c2ccccc2c2cc(/C=N/n3cn[nH]c3=S)ccc21 | 93.6% (inactive) | 91.6 | 93.3 | 139% (inactive) | 128 | 141 | 97.2% (inactive) | 94.3% (inactive) | 87.5% (inactive) | 86.9 | 84.8
